Measured values as given in paper PMC3741069 (Biochemistry, 2013).
Numbering of substitutions follows the chain as printed.

Key:
nitrate reductase (NarB) [1] = biological target: T1, nitrate reductase (NarB) (Synechococcus elongatus, UniProt P39458, R84K); assay: spectral perturbation titration; type: binding
T1 sequence (P39458 15-729 R84K): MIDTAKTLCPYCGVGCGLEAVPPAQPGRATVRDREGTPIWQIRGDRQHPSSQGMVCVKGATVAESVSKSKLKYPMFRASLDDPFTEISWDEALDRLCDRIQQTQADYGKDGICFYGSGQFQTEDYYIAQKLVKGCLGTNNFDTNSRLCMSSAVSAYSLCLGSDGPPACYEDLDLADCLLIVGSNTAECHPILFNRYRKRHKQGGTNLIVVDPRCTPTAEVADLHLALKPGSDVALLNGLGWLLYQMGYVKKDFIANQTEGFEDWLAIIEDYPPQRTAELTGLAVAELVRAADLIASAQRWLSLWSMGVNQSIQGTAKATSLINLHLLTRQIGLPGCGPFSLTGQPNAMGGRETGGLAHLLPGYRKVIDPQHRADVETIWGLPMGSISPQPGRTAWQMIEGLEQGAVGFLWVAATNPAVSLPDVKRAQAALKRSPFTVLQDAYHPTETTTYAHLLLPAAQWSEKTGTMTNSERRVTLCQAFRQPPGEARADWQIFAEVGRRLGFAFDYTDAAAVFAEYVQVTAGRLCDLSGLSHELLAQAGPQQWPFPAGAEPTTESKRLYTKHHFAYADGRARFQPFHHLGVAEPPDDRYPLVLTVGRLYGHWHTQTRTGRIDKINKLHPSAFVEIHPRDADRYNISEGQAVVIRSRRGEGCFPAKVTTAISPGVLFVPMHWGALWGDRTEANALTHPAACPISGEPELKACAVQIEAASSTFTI
In short: (§1)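 Single-residue NarB variants were made by site-directed mutagenesis and expressed and purified as for wild type (His6, Co affinity, DEAE, gel filtration). Complex formation with ferredoxin or nitrate was followed by difference absorbance at variant-specific wavelength pairs chosen for signal:noise. The change at saturating nitrate was taken as 100% complex. Kd came from fitting perturbation magnitude against ligand concentration to a single binding isotherm.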

nitrate reductase (NarB) [2] = biological target: T2, nitrate reductase (NarB) (Synechococcus elongatus, UniProt P39458, K144Q); assay: spectral perturbation titration; type: binding
T2 sequence (P39458 15-729 K144Q): T1 sequence (P39458 15-729 R84K) with K70R, K130Q
In short: as §1

O=[N+]([O-])O [nitrate]
Kd (nitrate reductase (NarB) [1]): 6 ± 1 µM
Kd (nitrate reductase (NarB) [2]): 19 ± 6.8 µM
